We go through five compounds from ChEMBL document CHEMBL4033611, “Chlorinated Dehydrocurvularins and Alterperylenepoxide A from Alternaria sp. AST0039, a Fungal Endophyte of Astragalus lentiginosus” (J Nat Prod, 2017).

For one test, the system named is PC-3M. As to the kind of experiment: Cytotoxicity against human PC3M cells after 72 hrs by resazurin/AlamarBlue dye-based fluorescence assay. It is filed as functional, cell-based. The essentials:
(§1)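 Serial dilutions of compound or DMSO vehicle added to triplicate wells in RPMI-1640 with 10% FBS, 72 h at 37 °C. Resazurin (AlamarBlue) dye then added at 1:10 dilution, 4 h more at 37 °C, fluorescence read at Ex/Em 560/590. Mean fluorescence per well compared with DMSO-treated wells as relative viable cell number; doxorubicin positive control.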
For orientation: Alamar Blue is a resazurin reagent that responds to reducing activity.

The next test deals with SF-268. As to the kind of experiment: Cytotoxicity against human SF268 cells after 72 hrs by resazurin/AlamarBlue dye-based fluorescence assay. It is filed as functional, cell-based. The note with it: SF-268, 72 h. In short, it runs like this: as §1
The subject of another test is MDA-MB-231. As to the kind of experiment: Cytotoxicity against human MDA-MB-231 cells after 72 hrs by resazurin/AlamarBlue dye-based fluorescence assay. The test is classed as functional, cell-based. Conditions: MDA-MB-231, 72 h. In short, it runs like this:
as §1

Another test concerns MCF7. The test can be described thus: Cytotoxicity against human MCF7 cells after 72 hrs by resazurin/AlamarBlue dye-based fluorescence assay. Conditions: MCF7, 72 h. It is filed as functional, cell-based. In short, it runs like this: as §1
The subject of test [1] is Fibroblast. As to the kind of experiment: Induction of heat-shock response in mouse fibroblasts harboring reporter construct encoding enhanced green fluorescent protein at 5 uM after overnight incubation by fluorescence assay. The test is classed as functional, cell-based. The essentials:
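Stably transfected reporter fibroblasts (EGFP driven by a minimal consensus heat-shock element) were seeded at 20 000 cells/well and left to attach overnight. Serial 2-fold dilutions of compound were added in triplicate, with DMSO vehicle (≤0.1%) as the negative control. After overnight incubation the cells were rinsed and read in PBS at Ex 485/Em 525 nm. Mean fluorescence ± SD was expressed relative to DMSO.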

In another test the test system is NCI-H460. The test can be described thus: Cytotoxicity against human NCI-H460 cells after 72 hrs by resazurin/AlamarBlue dye-based fluorescence assay. It is filed as functional, cell-based. The note with it: NCI-H460, 72 h. In short, it runs like this:
as §1

Test [2] addresses Transitional endoplasmic reticulum ATPase (Homo sapiens) (UniProt P55072). As to the kind of experiment: Inhibition of p97 in human MDA-MB-231 cells assessed as UPR activation by measuring increase in CHOP protein levels up to 20 uM after 8 hrs by Western blot analysis. It is filed as cell-based. In short, it runs like this: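 MDA-MB-231 cells were treated for 8 h in DMEM with 10% FBS, then harvested in SDS sample buffer, sonicated and cleared. Lysates were run on 4–20% SDS-PAGE and transferred to nitrocellulose. Blots were blocked in 5% milk and probed for CHOP, XBP1s and ATF4 (1:1000), with β-actin as loading control. Detection was by chemiluminescence. DMSO served as negative control, with CB-5083 (1.0 μM) and MG132 (5.0 μM) as comparators.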
Background: A western blot detects proteins with antibodies after separation by electrophoresis.

The species named for test [3] is Homo sapiens. As to the kind of experiment: Inhibition of proteasome in human MDA-MB-231 cells assessed as increase in CHOP protein levels at 5 uM after 8 hrs by Western blot analysis. It is filed as cell-based. The essentials: (§2)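 Cells treated for 8 h in DMEM with 10% FBS, with DMSO negative control, CB-5083 (1.0 μM) positive control and MG132 (5.0 μM) comparator. Lysed by sonication in SDS sample buffer and run on 4–20% SDS-PAGE. Immunoblotted with anti-XBP1s, ATF4, CHOP (1:1000) and β-actin loading control, then HRP secondaries (1:3000) and chemiluminescence.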

The species entered for test [4] is Homo sapiens. The test can be described thus: Inhibition of proteasome in human MDA-MB-231 cells assessed as UPR activation by measuring increase in ATF4 protein levels up to 20 uM after 8 hrs by Western blot analysis. The test is classed as cell-based. The essentials:
as §2

Test [5] is filed under the species Homo sapiens. The test can be described thus: Inhibition of proteasome in human MDA-MB-231 cells assessed as increase in XBP1 protein levels up to 20 uM after 8 hrs by Western blot analysis. It is filed as cell-based. The essentials: as §2
In test [6] the test system is Fibroblast. As to the kind of experiment: Induction of heat-shock response in mouse fibroblasts harboring reporter construct encoding enhanced green fluorescent protein at 1.25 to 5 uM after overnight incubation by fluorescence assay. It is filed as functional, cell-based. In short, it runs like this:
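Reporter fibroblasts carry EGFP driven by a minimal consensus heat-shock element. Seeded at 20 000 cells/well and attached overnight. Serial 2-fold dilutions added in triplicate, with DMSO (≤0.1%) as negative control and monocillin I as positive control. Incubated overnight, rinsed with PBS, fluorescence read at 485/525 nm. Reported as mean ± SD of triplicates, also as a percentage of the DMSO control; three independent experiments.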

The species named for test [7] is Homo sapiens. The test can be described thus: Inhibition of proteasome in human MDA-MB-231 cells assessed as increase in CHOP protein levels up to 20 uM after 8 hrs by Western blot analysis. It is filed as cell-based. In short, it runs like this:
as §2

SMILES strings stand for the structures. pIC50: −log10 of the molar value. Activity calls are given as the source filed them. No cut-off for these calls is given here. Peptide text beside a SMILES is read from it. * marks the point of attachment. Cbz = O=C(OCc1ccccc1)*

Chain of Transitional endoplasmic reticulum ATPase (Homo sapiens) (P55072 2-806 limits assumed): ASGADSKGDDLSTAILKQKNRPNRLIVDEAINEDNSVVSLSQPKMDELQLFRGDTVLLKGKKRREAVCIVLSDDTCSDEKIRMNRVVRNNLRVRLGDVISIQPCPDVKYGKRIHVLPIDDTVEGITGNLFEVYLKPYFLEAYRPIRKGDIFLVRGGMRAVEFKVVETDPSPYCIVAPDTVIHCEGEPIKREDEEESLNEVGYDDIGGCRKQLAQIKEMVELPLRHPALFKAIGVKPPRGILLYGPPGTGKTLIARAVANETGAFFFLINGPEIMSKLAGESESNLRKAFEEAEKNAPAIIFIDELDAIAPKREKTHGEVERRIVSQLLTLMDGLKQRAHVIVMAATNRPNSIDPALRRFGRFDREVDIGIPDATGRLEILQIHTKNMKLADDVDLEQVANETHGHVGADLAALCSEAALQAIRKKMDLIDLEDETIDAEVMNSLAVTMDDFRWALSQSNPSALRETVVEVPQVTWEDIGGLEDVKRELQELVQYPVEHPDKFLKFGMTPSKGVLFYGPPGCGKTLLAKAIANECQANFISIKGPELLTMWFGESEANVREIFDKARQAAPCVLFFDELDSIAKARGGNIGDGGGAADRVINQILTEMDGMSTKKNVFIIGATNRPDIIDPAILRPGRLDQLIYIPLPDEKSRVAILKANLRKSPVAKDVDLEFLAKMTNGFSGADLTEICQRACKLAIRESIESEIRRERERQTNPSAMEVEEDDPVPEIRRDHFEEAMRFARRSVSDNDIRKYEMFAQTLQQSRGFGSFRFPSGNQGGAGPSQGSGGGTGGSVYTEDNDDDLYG

The pIC50 is the negative decadic logarithm of the IC50, by convention in mol/L. In the case of `C[C@H]1CCC/C=C/C(=O)c2c(cc(O)c(Cl)c2O)CC(=O)O1`, the pIC50 in the test on PC-3M was 5.77; in the test on SF-268, 5.85; in the test with MDA-MB-231 it was 5.53; in the test with MCF7 it was 5.70; with NCI-H460 it was 5.84. For the same compound, the result in the test on Fibroblast [1] was Active.

Regarding `C[C@H]1CCC/C=C/C(=O)c2c(O)c(Cl)c(O)c(Cl)c2CC(=O)O1`, the result with Fibroblast [1] was Active. In addition, the inhibition result in test [2] is “Active”.

`CC(C)C[C@@H](C=O)NC(=O)[C@H](CC(C)C)NC(=O)[C@H](CC(C)C)NC(=O)OCc1ccccc1` (Cbz-Leu-Leu-Leu-aldehyde): the inhibition result in the test filed under Homo sapiens [3] was “Active”.

Regarding `C[C@H]1CCC/C=C/C(=O)c2c(O)cc(O)cc2CC(=O)O1` [DEHYDROCURVULARIN], the inhibition entry in the test listed under Homo sapiens [4], in the test listed under Homo sapiens [5] and in the test filed under Homo sapiens [7] was “Active” each time. In addition, the pIC50 is 5.35 in the test on PC-3M, 5.33 in the test with SF-268, under 5.30 with MDA-MB-231 and 5.45 with NCI-H460. Moreover, the result in the test with Fibroblast [6] was Active.

In the test with PC-3M, `COc1cccc2c1C(=O)c1c(O)c3c(c(O)c1C2=O)C[C@@](O)(C(=O)CO)C[C@@H]3O[C@H]1C[C@H](N)[C@H](O)[C@H](C)O1` [DOXORUBICIN] gave a pIC50 of 6.62.
